Results on one compound are retold here after ChEMBL document CHEMBL4321878, “Stereoselective Activity of 1-Propargyl-4-styrylpiperidine-like Analogues That Can Discriminate between Monoamine Oxidase Isoforms A and B” (J Med Chem, 2020).

For data set [1], the system named is Mus musculus. Kind of data set: Effect on spontaneous locomotor activity in Swiss mouse assessed as change in number of light beam crossings at 0.3 mg/kg, ip administered […] and monitored for 5 mins. To be noted: in vivo. Type of data set: ADME, organism-based.
Data set [2] can be described thus: Toxicity in Swiss mouse assessed as change in body weight at 0.3 mg/kg, ip administered once daily for 10 days measured during compound dosing. Type of data set: organism-based. To be noted: in vivo, 240 h.
In data set [3] the test system is Mus musculus. Kind of data set: Ex vivo inhibition of MAOB in Swiss mouse brain homogenates assessed as residual activity at 0.3 mg/kg, ip administered once daily for 10 days measured 30 mins post-last dose using benzylamine as substrate by amplex red reagent-based horseradish peroxidase-coupled fluorescence assay relative to control. Type of data set: functional.

For data set [4], the system named is Mus musculus. Kind of data set: Effect on behavioral changes in Swiss mouse at >10 mg/kg, ip measured after 30 mins and monitored for 5 mins by hole-board test. Type of data set: ADME, organism-based. To be noted: in vivo. The method, boiled down:
(§1)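 Male Swiss mice given single ip doses of ≥10 mg/kg in 0.9% saline, tested 30 min later in the hole-board test combined with spontaneous locomotor activity recording.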

Data set [5] relates to Mus musculus. In words: Effect on behavioral changes in Swiss mouse at 0.3 mg/kg, ip administered […] and monitored for 5 mins by hole-board test. Type of data set: ADME, organism-based. To be noted: in vivo.
Data set [6] addresses T1, Amine oxidase [flavin-containing] B (Mus musculus, UniProt Q8BW75).
T1 sequence (Q8BW75 whole entry): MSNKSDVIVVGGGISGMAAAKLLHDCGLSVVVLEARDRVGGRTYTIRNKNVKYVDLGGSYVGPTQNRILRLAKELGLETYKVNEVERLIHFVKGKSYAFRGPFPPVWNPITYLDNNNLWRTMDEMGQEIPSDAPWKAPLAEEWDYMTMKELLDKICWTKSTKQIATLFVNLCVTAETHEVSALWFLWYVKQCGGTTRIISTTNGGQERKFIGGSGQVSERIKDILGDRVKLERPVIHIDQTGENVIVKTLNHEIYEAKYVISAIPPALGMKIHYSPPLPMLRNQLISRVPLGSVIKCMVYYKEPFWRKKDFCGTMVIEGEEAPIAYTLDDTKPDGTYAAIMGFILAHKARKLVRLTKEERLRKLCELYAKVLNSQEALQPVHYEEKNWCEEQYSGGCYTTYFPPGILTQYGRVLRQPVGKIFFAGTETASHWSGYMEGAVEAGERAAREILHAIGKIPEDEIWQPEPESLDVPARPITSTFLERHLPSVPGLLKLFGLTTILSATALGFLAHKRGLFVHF
In words: Inhibition of MAOB in Swiss mouse brain homogenates assessed as residual activity at 50 uM using benzylamine as substrate preincubated for 10 mins followed by substrate addition by amplex red reagent-based horseradish peroxidase-coupled fluorescence assay relative to control. Type of data set: tissue-based. The conditions noted are these: read-out: Activity.

Data set [7] relates to Mus musculus. Kind of data set: Effect on spontaneous locomotor activity in Swiss mouse assessed as change in number of light beam crossings at >10 mg/kg, ip measured after 30 mins and monitored for 5 mins. Type of data set: ADME, organism-based. To be noted: in vivo. The essentials: as §1
Data set [8] is described as follows: Toxicity in Swiss mouse assessed as change in behavior at 0.3 mg/kg, ip administered once daily for 10 days measured during compound dosing. Type of data set: organism-based. The conditions noted are these: in vivo, 240 h.
The test system of data set [9] is Mus musculus. Kind of data set: Ex vivo inhibition of MAOB in Swiss mouse brain homogenates assessed as residual activity at 30 mg/kg, po administered via gavage measured after 90 mins using benzylamine as substrate by amplex red reagent-based horseradish peroxidase-coupled fluorescence assay relative to control. Type of data set: functional.
In data set [10] the test system is Mus musculus. In words: Ex vivo inhibition of MAOB in Swiss mouse brain homogenates assessed as residual activity at 0.3 mg/kg, ip measured after 30 mins using benzylamine as substrate by amplex red reagent-based horseradish peroxidase-coupled fluorescence assay relative to control. Type of data set: functional.
Data set [11] deals with Mus musculus. In words: Ex vivo inhibition of MAOB in ip dosed Swiss mouse brain homogenates measured after 30 mins using benzylamine as substrate by amplex red reagent-based horseradish peroxidase-coupled fluorescence assay. Type of data set: functional. The conditions noted are these: 0.5 h.
The nature of data set [12]: Cytotoxicity against human SH-SY5Y cells assessed as cell viability at 50 uM measured after 24 hrs by MTS assay relative to control. Type of data set: cell-based. The conditions noted are these: read-out: Activity. The method, boiled down: (§2)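 SH-SY5Y human neuroblastoma cells grown in Advanced DMEM with 10% FBS at 37 °C, 5% CO2, and switched to serum-depleted medium before treatment. Compounds (20 mM DMSO stocks) were applied at 5, 10 or 50 μM for 24 h. Viability read by MTS assay.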

Data set [13] has as its system Mus musculus. In words: Ex vivo inhibition of MAOA/MAOB in Swiss mouse brain homogenates assessed as residual activity at 60 mg/kg, ip measured after 30 mins using p-tyramine as substrate by amplex red reagent-based horseradish peroxidase-coupled fluorescence assay relative to control. Type of data set: functional. The essentials:
(§3)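 Male Swiss mice (n = 3 per group) received 60 mg/kg ip in 0.9% saline, or saline alone, 30 min before brain homogenate preparation. […] Residual activity reported as mean ± SD, n = 1 in triplicate.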

The test system of another data set is SH-SY5Y. Kind of data set: Cytotoxicity against human SH-SY5Y cells assessed as reduction in cell viability at 5 to 10 uM measured after 24 hrs by MTS assay. Type of data set: cell-based. The method, boiled down:
as §2

Data set [14] has as its system Mus musculus. In words: Ex vivo inhibition of MAOB in Swiss mouse brain homogenates assessed as residual activity at 60 mg/kg, ip measured after 30 mins using benzylamine as substrate by amplex red reagent-based horseradish peroxidase-coupled fluorescence assay relative to control. Type of data set: functional. The essentials:
as §3

The nature of data set [15]: Chemical stability of the compound in D2O measured incubated for >1 year at room temperature under dark condition by NMR analysis. Type of data set: physicochemical.

For `C#CCN1CCC(CCc2ccc(C(F)(F)F)cc2)CC1.Cl`, the Activity entry is reported as “Toxic” in the data set with Mus musculus [1]; “Non-Toxic” in data set [2]; 28.3% in the data set on Mus musculus [3]; “Toxic” in the data set on Mus musculus [4]; “Toxic” with Mus musculus [5]; “Toxic” with Mus musculus [7]. Also, the Activity result is recorded as “Non-Toxic” in data set [8]; 30.5% in the data set on Mus musculus [9]; 83.4% in the data set on Mus musculus [10]; 77.2% in the data set with Mus musculus [13]; “Non-Toxic” in the data set on SH-SY5Y; 24.3% in the data set with Mus musculus [14]. For the same compound, in data set [6], the activity at 50 µM was -7.7%. The compound also registered an ED50 in the data set with Mus musculus [11] of 1.38 mg/kg. In addition, the viability at 24 h, 50 µM in data set [12] was over 80%. For the same compound, the Stability entry in [15] was “Stable”.
